In ChEMBL document CHEMBL4699639, “Discovery of Novel 2-Aniline-1,4-naphthoquinones as Potential New Drug Treatment for Leber's Hereditary Optic Neuropathy (LHON)” (J Med Chem, 2020):
Activity calls are given as the source filed them. No cut-off for these calls is given here.

What was measured:
HepG2 [1] = assay: Suppression of rotenone-induced ATP depletion in human HepG2 cells assessed as increase in rescue of ATP level at 1 uM incubated for 2 hrs by Celltiter-Glo assay; assay type: functional, cell-based
In short: (§1)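 HepG2 cells seeded 10×10^3 per well in 1 g/L glucose, 2% FBS medium the day before. Switched to glucose- and FBS-free medium containing 10 µM rotenone, with compound added at the same time, 2 h at 37 °C. ATP read by CellTiter-Glo luminescence, normalized to DMSO cells without rotenone. Mean ± SEM of ≥3 independent runs. Complex III inhibitors, where used, at 50 nM.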

HepG2 [2] = assay: Cytotoxicity against human HepG2 cells assessed as cell reduction in cell viability at 25 uM incubated for 24 hrs by Celltiter-blue assay; assay type: cell-based; conditions: hepg2, 24 h
In short: (§2)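 HepG2 or SH-SY5Y seeded 10×10^3 per well the day before in 1 g/L glucose medium with 2% FBS. Medium replaced with fresh 2% FBS, 1 g/L glucose medium containing compound (25 µM) for 24 h at 37 °C. CellTiter-Blue added for 4 h, fluorescence read at 560/590 nm. Viability given as % of vehicle/untreated cells. Mean ± SEM of ≥3 independent runs.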

SH-SY5Y [3] = assay: Cytotoxicity against human SH-SY5Y cells assessed as reduction in cell viability at 25 uM incubated for 24 hrs by Celltiter-blue assay; assay type: cell-based; in short: as §2
[4] = (§3) Suppression of rotenone-induced ATP depletion in human HepG2 cells assessed as rescue of ATP level at 5 uM incubated for 2 hrs by Celltiter-Glo assay relative to control; assay type: functional; in short: as §1
[5] = molecular target: NAD(P)H dehydrogenase [quinone] 1 (Homo sapiens) (UniProt P15559); assay: Substrate activity at recombinant NQO1 (unknown origin) assessed as reduction in NADH level at 20 uM measured for 6 mins by microplate reader analysis
[6] = Suppression of rotenone-induced ATP depletion in human HepG2 cells assessed as rescue of ATP level incubated for 2 hrs by Celltiter-Glo assay relative to control; assay type: functional; parameters: concentration or dose not given beside the values; in short: as §1
[7] = Cytotoxicity against human HepG2 cells assessed as cell viability at 25 uM incubated for 24 hrs by Celltiter-blue assay relative to control; assay type: cell-based; conditions: read-out: Activity; in short: as §2
[8] = molecular target: NAD(P)H dehydrogenase [quinone] 1 (Homo sapiens) (UniProt P15559); assay: Substrate activity at NQO1 in human HepG2 cells assessed as reduction in cell viability by WST-1 assay; assay type: cell-based
SH-SY5Y [9] = assay: Cytotoxicity against human SH-SY5Y cells assessed as reduction in cell viability by WST-1 assay; assay type: cell-based
[10] = Cytotoxicity against […] assessed as reduction in cell viability by WST-1 assay; assay type: cell-based; conditions: r28
[11] = molecular target: NAD(P)H dehydrogenase [quinone] 1 (Homo sapiens) (UniProt P15559); assay: Substrate activity at NQO1 in human HepG2 cells assessed as reduction in cell viability in presence of NQO1 inhibitor dicoumarol by WST-1 assay; assay type: cell-based
HepG2 [12] = assay: as §3; assay type: functional; in short: as §1

Sequence of NAD(P)H dehydrogenase [quinone] 1 (Homo sapiens) (P15559 whole entry): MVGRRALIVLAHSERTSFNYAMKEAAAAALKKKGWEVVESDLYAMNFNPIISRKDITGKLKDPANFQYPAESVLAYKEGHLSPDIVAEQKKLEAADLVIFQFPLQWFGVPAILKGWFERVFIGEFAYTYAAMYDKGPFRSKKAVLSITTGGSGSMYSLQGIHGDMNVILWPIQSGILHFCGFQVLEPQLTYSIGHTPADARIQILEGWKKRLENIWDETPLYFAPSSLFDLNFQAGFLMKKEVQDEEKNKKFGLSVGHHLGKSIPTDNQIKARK

For O=C1C(Cl)=C(Nc2cccc(C(F)(F)F)c2)C(=O)c2ccccc21, the Activity (HepG2 [1]) was “Active”, the Activity (HepG2 [2]) was “Toxic” and the Activity (SH-SY5Y [3]) was “Toxic”.

For COC(=O)c1ccc(NC2=C(Cl)C(=O)c3ccccc3C2=O)cc1, the Activity [4] was 70%, the Activity (HepG2 [2]) was “Toxic” and the Activity (SH-SY5Y [3]) was “Toxic”.

For COC1=C(Nc2ccccc2)C(=O)c2ccccc2C1=O, the Activity (HepG2 [1]) was “inactive” and the Activity (SH-SY5Y [3]) was “Non-Toxic”.

For CC1=C(Sc2ccccc2)C(=O)c2ccccc2C1=O, the Activity [4] was 70% and the Activity (SH-SY5Y [3]) was “Toxic”.

With CNC1=C(Nc2ccc(F)c(C(F)(F)F)c2)C(=O)c2ccccc2C1=O the Activity (SH-SY5Y [3]) was “Non-Toxic”, the Activity [5] was “inactive” and the Activity [6] was 14.7%. The viability at 24 h, 25 µM [7] was 95.8%.

In the case of O=C1C(Cl)=C(NCc2cccc(C(F)(F)F)c2)C(=O)c2ccccc21, the Activity (HepG2 [1]) is reported as “Active”.

In the case of O=C1C(Cl)=C(Nc2cccc(O)c2)C(=O)c2ccccc21, the Activity [8] is reported as “Active”, the Activity (SH-SY5Y [9]) is reported as “Non-Toxic” and the Activity [10] is reported as “Non-Toxic”. The Activity [11] was “inactive”.

With COC1=C(Nc2cc(C(F)(F)F)ccc2F)C(=O)c2ccccc2C1=O the Activity [8] was “Active”, the Activity (HepG2 [1]) was “Active” and the Activity (SH-SY5Y [3]) was “Non-Toxic”. The Activity (SH-SY5Y [9]) was “Non-Toxic”, the Activity [10] was “Non-Toxic” and the Activity [11] was “inactive”.

For O=C1C(Br)=C(NCCc2ccccn2)C(=O)c2ccccc21, the Activity (SH-SY5Y [3]) was “Toxic”.

For O=C1C(Nc2cccc(C(F)(F)F)c2)=C(SC(F)(F)F)C(=O)c2ccccc21, the Activity (HepG2 [1]) was “Active”, the Activity (HepG2 [2]) was “Toxic” and the Activity (SH-SY5Y [3]) was “Toxic”.

For CCCCNC1=C(Cl)C(=O)c2ccccc2C1=O, the Activity [4] was 70% and the Activity (SH-SY5Y [3]) was “Toxic”.

For NC1=C(Cl)C(=O)c2ccccc2C1=O, the Activity (HepG2 [12]) was “inactive”.

With O=C1C(Nc2ccccc2)=C(Oc2ccccc2)C(=O)c2ccccc21 the Activity (HepG2 [1]) was “inactive”.

For CN(C)C1=C(Nc2ccccc2)C(=O)c2ccccc2C1=O, the Activity (HepG2 [1]) was “Active”.

In the case of CC1=C(CCCCCCCCCCO)C(=O)c2ccccc2C1=O, the Activity (HepG2 [1]) is reported as “inactive”.

For CC1=C(SC(C)(C)C)C(=O)c2ccccc2C1=O, the Activity [4] was 70% and the Activity (SH-SY5Y [3]) was “Toxic”.

In the case of O=C1C=C(NCCCCO)C(=O)c2ccccc21, the Activity (SH-SY5Y [3]) is reported as “Toxic”.

For O=C1C(Cl)=C(NCc2ccccc2)C(=O)c2ccccc21, the Activity [4] was 70%, the Activity (HepG2 [1]) was “Active” and the Activity (SH-SY5Y [3]) was “Toxic”.

In the case of CC(C)OC1=C(Nc2ccccc2)C(=O)c2ccccc2C1=O, the Activity (HepG2 [1]) is reported as “inactive”.

In the case of O=C1C(Cl)=C(Nc2ccc(Nc3ccccc3)cc2)C(=O)c2ccccc21, the Activity (HepG2 [2]) is reported as “Toxic” and the Activity (SH-SY5Y [3]) is reported as “Toxic”.

In the case of O=C1C(Nc2ccc(F)c(C(F)(F)F)c2)=C(SC(F)(F)F)C(=O)c2ccccc21, the Activity [8] is reported as “Active”, the Activity (HepG2 [1]) is reported as “Active” and the Activity (HepG2 [2]) is reported as “Toxic”. For the same molecule, the Activity (SH-SY5Y [3]) was “Toxic”, the Activity (SH-SY5Y [9]) was “Non-Toxic” and the Activity [10] was “Non-Toxic”. The Activity [5] was “Active”, the Activity [11] was “inactive” and the Activity [6] was 58.6%. The viability at 24 h, 25 µM [7] was 65.8%.

With O=C1C(Cl)=C(NCCc2cccc(C(F)(F)F)c2)C(=O)c2ccccc21 the Activity (HepG2 [1]) was “Active”.
